Molecules are shown by their SMILES.

A short description of this data set: Toxicity liver stage against HepG2, at 10uM. The class given is cell-based. Also on record: test concentration 10 uM, cell line HepG2-A16-CD81EGFP. Conditions: human, HepG2-A16-CD81EGFP cells; read-out: INHIBITION
In a few lines: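 Uninfected HepG2-A16-CD81EGFP cells, 3 × 10^3 per well, 1536-well, plated on prespotted compound at 10 μM final, parasite-free screening media added to match infected plates; puromycin 10 μM positive, DMSO 0.5% negative; run in parallel with 48 h PbLuc assay at 37 °C, 5% CO2; viability by CellTiter-Glo luminescence, normalized to controls.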
Take `O=C1NCCCc2c1oc1ccc(O)c(CN3CCOCC3)c21`: the cytotoxicity at 10 µM was 13.3%.

Regarding `O=S(=O)(c1cccs1)N1CCN(Cc2nc(-c3ccco3)cs2)CC1`, the cytotoxicity at 10 µM came to 21.2%.

For `CCO[C@H]1CN(C(=O)c2ccc3c(c2)OCO3)[C@@H]2COC[C@H]12`, the cytotoxicity at 10 µM was -130%.

For `c1csc(CN2CCc3nc(N4CCOCC4)nc(NC4CC4)c3C2)n1`, the cytotoxicity at 10 µM worked out at 0.0529%.

For the compound `Cn1nnc2c1CCN(S(C)(=O)=O)C2COCC1CC1` (stereo unspecified), the cytotoxicity at 10 µM was -4.6%.

`O=c1c2cc3c(cc2nnn1Cc1ccccc1Cl)OCCO3`: the cytotoxicity at 10 µM came to 9.32%.

Regarding `Cc1nc(NCCCn2cccn2)c2c(n1)c(C)nn2C`, the cytotoxicity at 10 µM is 6.64%.

As to `Cc1nnc(SCC(=O)NCc2ccc3c(c2)CCC(=O)N3)n1C`, the cytotoxicity at 10 µM is 9.73%.

`CS(=O)(=O)Nc1ccn(Cc2ccc(Cl)cc2)n1`: the cytotoxicity at 10 µM turned out to be 6.44%.

With `CNc1cncc(C2CCN(C(=O)c3coc(C)n3)CC2)n1`, the cytotoxicity at 10 µM came to 0.109%.

Consider `COc1ccc(Oc2nccnc2C2CCN(C(C)=O)CC2)cc1`, for which the cytotoxicity at 10 µM is -12.4%.

For `COc1cnc(C2(O)CCN(C(=O)c3ccccn3)CC2)c(OC)n1`, the cytotoxicity at 10 µM was -8.99%.

For the compound `Cc1c[nH]nc1C1CCCCN1C(=O)CCn1nccc1C` (stereo unspecified), the cytotoxicity at 10 µM is -6.39%.

Turning to `CC(=O)N1CC2(CCN(Cc3ccc(Cl)cc3)C2)Cc2ccccc21` (stereo unspecified), the cytotoxicity at 10 µM amounted to 7.74%.

With `N#Cc1cnc(NCc2cccc(C(=O)N3CCCC3)c2)c(Cl)c1`, the cytotoxicity at 10 µM was -0.657%.

In the case of `Cc1ccc(CNS(=O)(=O)CCCC#N)cc1F`, the cytotoxicity at 10 µM was -9.48%.

For the compound `CSC1(CNC(=O)N(C)Cc2ccc(C)s2)CCOCC1`, the cytotoxicity at 10 µM is -46.5%.

Regarding `COCC(=O)N[C@H](C(=O)NC(C)c1cc(C)ccc1C)C(C)C` (stereo partly specified), the cytotoxicity at 10 µM is 0.341%.

`CN1CCOC(CNC(=O)C2(c3ccccc3)CCC2)C1` (stereo unspecified): the cytotoxicity at 10 µM came out at 6.17%.

For the compound `CCN(CC)C(=O)CCc1nc(-c2cnn3c(C)cc(C)nc23)no1`, the cytotoxicity at 10 µM was -11.5%.

`CCn1nc(C)cc1C(=O)N1CCC(Nc2ccc(C)nn2)CC1`: the cytotoxicity at 10 µM is -4.32%.

With `Cc1c(NC(C)C(C)C)cccc1C(=O)NCc1nccn1C` (stereo unspecified), the cytotoxicity at 10 µM is -5.99%.

Regarding `COc1ccc(C(O)CN2CC(n3cc(C)cn3)C2)cc1` (stereo unspecified), the cytotoxicity at 10 µM was found to be 4.52%.

In the case of `COc1c(C)cnc(CSc2nnc(NC3CC3)s2)c1C`, the cytotoxicity at 10 µM was 10.9%.

For the compound `CCN(CC)S(=O)(=O)N1CCCN(CC(=O)NC(C)C)CC1`, the cytotoxicity at 10 µM worked out at 2.75%.

Consider `Cc1ccc(C2CN(c3nnc(C(F)F)s3)CCO2)c(C)c1` (stereo unspecified), for which the cytotoxicity at 10 µM came to 3.28%.

On to `N#Cc1ccc(C(=O)NS(=O)(=O)c2ccc(C#N)c(Cl)c2)cc1`, for which the cytotoxicity at 10 µM amounted to 5.44%.

For `CCN(Cc1ccoc1)C(=O)NC1CCN(CC=C(C)C)CC1`, the cytotoxicity at 10 µM was -3.89%.

Consider `Cc1nn(-c2ccccc2)nc1C(=O)NCC(c1ccsc1)N(C)C` (stereo unspecified), for which the cytotoxicity at 10 µM is -22.3%.

Consider `Cc1cccc(C2(O)CCN(C(=O)c3ccccn3)CC2)c1C`, for which the cytotoxicity at 10 µM is -0.823%.

Consider `CS(=O)(=O)Cc1ccc(Cl)c(NCc2noc(C3CC3)n2)c1`, for which the cytotoxicity at 10 µM came out at 6.95%.

`NC(=O)c1cccc(CCNC(=O)N2CCCC2)c1`: the cytotoxicity at 10 µM was -3.88%.

As to `COCCC1(CNC(=O)Nc2ccnc(C)c2)CCCC1`, the cytotoxicity at 10 µM was 2.12%.

Consider `Cc1cnc(CNS(=O)(=O)CCC2CCCO2)o1` (stereo unspecified), for which the cytotoxicity at 10 µM is 9.84%.

Turning to `Cc1ccc(NC(=O)NCC(c2cnn(C)c2)N(C)C)c(C)c1` (stereo unspecified), the cytotoxicity at 10 µM is -0.538%.

On to `CCC(Nc1ccc(CCN2CCCCC2)cc1)C(N)=O` (stereo unspecified), for which the cytotoxicity at 10 µM worked out at 4.47%.

Regarding `NC1CCCN(Cc2cccc(C(F)(F)F)c2)C1=O` (stereo unspecified), the cytotoxicity at 10 µM is 5.85%.

Regarding `CC(CNC(=O)c1cnc[nH]1)Oc1ccccc1Br` (stereo unspecified), the cytotoxicity at 10 µM worked out at 2.74%.

For the compound `CN1CCN(C(=O)c2ccc3c(c2)[nH]c(=O)n3C2CCCC2)CC1`, the cytotoxicity at 10 µM is -42.2%.

Regarding `CCCN(CC(=O)OC)S(=O)(=O)c1cnc2c(c1)c(C)nn2C`, the cytotoxicity at 10 µM was -2.61%.

As for `CC(=O)NCc1ccc(-n2ccnc2C)nc1`, the cytotoxicity at 10 µM was -6.49%.

Turning to `COCCC1COC2(CCN(C(=O)c3ccsc3)CC2)C1` (stereo unspecified), the cytotoxicity at 10 µM was -71.2%.

On to `CN1C(=O)CC(c2cnn(C)c2)C12CCN(C(=O)c1ccnnc1)CC2` (stereo unspecified), for which the cytotoxicity at 10 µM is -74.4%.

`CCN1CCCn2c(nc(CNC(=O)c3ccsc3)cc2=O)C1`: the cytotoxicity at 10 µM turned out to be 1.16%.

On to `CCn1nc(CC(C)C)cc1C(=O)N1CC(c2ccncc2)C1`, for which the cytotoxicity at 10 µM was -6.38%.

On to `COc1cccc2c1OCC(Cc1cc(C(=O)N3CCCC3)ccn1)C2` (stereo unspecified), for which the cytotoxicity at 10 µM is 5.15%.

On to `CNC(=O)C1CCN(c2ncnc3c2CCN(C(=O)C2CC2)C3)C1` (stereo unspecified), for which the cytotoxicity at 10 µM is 1.67%.

In the case of `CCN(Cc1nc(COC)no1)C(=O)CCNC(=O)c1ccccc1F`, the cytotoxicity at 10 µM was -4.17%.

Take `CCC(NC(=O)C1CCN(C(C)C)CC1)c1cn2cccnc2n1` (stereo unspecified): the cytotoxicity at 10 µM is -6.21%.

`CCc1nccn1CC(=O)N1CCN(C2CCc3ccccc3C2)CC1` (stereo unspecified): the cytotoxicity at 10 µM is -119%.

For the compound `COc1cc(CNc2nc3c(c(=O)[nH]2)CCNC3)cc(OC)c1OC`, the cytotoxicity at 10 µM amounted to 4.72%.

For `COCCCN1CC2(CCN(C(=O)c3ncc(F)cc3F)CC2)CC1=O`, the cytotoxicity at 10 µM is -3.94%.

For `Cc1cc(C2CCC2)nc(NCC(C)(C)N2CCCC2)n1`, the cytotoxicity at 10 µM was -0.21%.

For `CNc1cc(C(=O)N2CCC3(CC2)Nc2ccccc2NC3=O)ccn1`, the cytotoxicity at 10 µM came out at 3.46%.

`CCOc1ccc2nc(CN3CCC(CN)C3)ccc2c1` (stereo unspecified): the cytotoxicity at 10 µM was -7.41%.

Regarding `COc1nc2ccn(CCc3cc(O)nc(C)n3)c(=O)c2cc1C#N`, the cytotoxicity at 10 µM worked out at 10.9%.

`CCC(C(=O)NCc1csc(N2CCOCC2)n1)n1cccn1` (stereo unspecified): the cytotoxicity at 10 µM is -2.88%.

On to `CCc1ccccc1OCCN1C[C@@H](NS(C)(=O)=O)[C@H](C(C)C)C1`, for which the cytotoxicity at 10 µM is -47.5%.

On to `N[C@H]1CN(S(=O)(=O)c2ccccc2)C[C@@H]1C1CC1`, for which the cytotoxicity at 10 µM was -14.3%.

Take `C[C@@H]1CN(C2CCCCC2)CC[C@@]1(O)C1CCOCC1`: the cytotoxicity at 10 µM was -7.58%.

Take `Cn1ccnc1CN1CCC(CNS(=O)(=O)c2cccnc2)C1` (stereo unspecified): the cytotoxicity at 10 µM stood at 6.03%.

Turning to `COc1cc(-c2cnnc(NCCCOC(C)C)n2)cc(OC)c1OC`, the cytotoxicity at 10 µM turned out to be 3.51%.

In the case of `COCCn1ccnc1C1CCCN(c2ncnc3c2CCC3)C1` (stereo unspecified), the cytotoxicity at 10 µM was 1.66%.

Turning to `CCN(Cc1cc(Cl)ccc1OC)Cc1cc(C)nn1C`, the cytotoxicity at 10 µM was 6.62%.

In the case of `Cc1ccccc1CSc1nc(N)cc(N2C[C@H](O)[C@@H](N(C)C)C2)n1`, the cytotoxicity at 10 µM worked out at 17.3%.

For the compound `N#CCCn1nc(C(F)(F)F)c2c1CCC2`, the cytotoxicity at 10 µM is -12%.

As to `Cc1cccc(C)c1OC1CCN(Cc2ccn(C)c(=O)c2)CC1`, the cytotoxicity at 10 µM is -2.95%.

On to `CSC(C)C(=O)N(C)CCCc1cc(-c2ccccc2)no1` (stereo unspecified), for which the cytotoxicity at 10 µM worked out at 2.63%.

In the case of `CN(C)c1ncccc1CNC(=O)N1CCCC1CN1CCCC1` (stereo unspecified), the cytotoxicity at 10 µM was -12.4%.

`Fc1ccc(-c2nc(CN3CCOC(Cn4cccn4)C3)co2)cc1` (stereo unspecified): the cytotoxicity at 10 µM was -3.78%.

As for `CC1CN(Cc2nccn2C)CCN1c1ccc2nncn2n1` (stereo unspecified), the cytotoxicity at 10 µM is -8.52%.

As for `Cc1cnn(CCNCC(=O)NCCOc2ccccc2)c1`, the cytotoxicity at 10 µM was -14%.

On to `CN(Cc1cnn(-c2ccccc2)n1)CC1CCCN1c1cccnn1` (stereo unspecified), for which the cytotoxicity at 10 µM is -6.56%.

Turning to `CC(=O)Nc1nc(C(=O)N2CCCC(n3nc(C)cc3C)C2)cs1` (stereo unspecified), the cytotoxicity at 10 µM came out at 0.74%.

Take `O=C(CN1CCCC1Cn1cncn1)NCCc1c(F)cccc1F` (stereo unspecified): the cytotoxicity at 10 µM was -6.24%.

Turning to `Cc1nccn1C1CCCN(C(=O)c2ccc3c(c2)COC3)C1` (stereo unspecified), the cytotoxicity at 10 µM is -10.8%.

`COc1ccc(S(=O)(=O)NCc2cccnc2N(C)C)cc1F`: the cytotoxicity at 10 µM was found to be 5.8%.

Consider `CC(C)(C)c1nnc(CN2CCN(CC(O)c3ccccc3)CC2)o1` (stereo unspecified), for which the cytotoxicity at 10 µM was -12.8%.

For `CC(=O)Nc1ccc(S(=O)(=O)NC(=O)CCC2CCCO2)cc1` (stereo unspecified), the cytotoxicity at 10 µM was -5.11%.

Regarding `CS(=O)(=O)NCC1CCCN(C(=O)c2cc3ccccc3o2)C1` (stereo unspecified), the cytotoxicity at 10 µM is -1.82%.

Take `Cn1ccc(CN2CCC(COC3CCCC3)CC2)cc1=O`: the cytotoxicity at 10 µM was -1.68%.

Consider `CN(Cc1ccco1)C[C@H]1OC[C@@H]2CN(c3ncc(F)cn3)CC[C@@H]21`, for which the cytotoxicity at 10 µM amounted to 21.9%.

Turning to `CC1CCN(C(=O)CN2CC(c3nc(C4CC4)no3)C2)CC1`, the cytotoxicity at 10 µM is -6.6%.

Regarding `CC(C)c1nn(C)c(Cl)c1CNCc1cccnc1N(C)C`, the cytotoxicity at 10 µM was 10.7%.

As to `CC(C)N1[C@H](Cn2cncn2)C[C@@H]2CN(Cc3cccs3)CC[C@@H]21`, the cytotoxicity at 10 µM was -109%.

`CN(C)C1CC2(CCN(C(=O)C3(C#N)CC3)CC2)c2ccccc21` (stereo unspecified): the cytotoxicity at 10 µM was -113%.

As to `Cc1noc(C)c1CN1CCc2ncc(CN(C)C)n2CC1`, the cytotoxicity at 10 µM came to 8.46%.

Take `Cn1cc(C[C@H]2[C@H](O)CCN2Cc2ccc(F)cc2)cn1`: the cytotoxicity at 10 µM is -75.9%.

Regarding `O=C([C@H]1CCCN1)N1CC2(CCNCC2)c2cc(Cl)ccc21`, the cytotoxicity at 10 µM is 0.286%.

On to `Cc1nnc(N2CCCC3(CN(Cc4ccc(F)cc4)CCO3)C2)o1` (stereo unspecified), for which the cytotoxicity at 10 µM is -6.63%.

`CN(C)[C@@H]1CCN(C(=O)c2cccn2C)[C@H]1Cc1cnn(C)c1`: the cytotoxicity at 10 µM was -74.6%.

As to `Fc1cccc(CN2CCOCC3(CCN(C4CCOCC4)C3)C2)c1` (stereo unspecified), the cytotoxicity at 10 µM is -0.503%.

On to `CN(C)C1COC2(CCN(S(=O)(=O)c3ccc(F)cc3)CC2)C1` (stereo unspecified), for which the cytotoxicity at 10 µM is -129%.

As for `CCCC(=O)N1CC[C@@H]2[C@H](CC1)N(Cc1cccc(C)n1)CCS2(=O)=O`, the cytotoxicity at 10 µM was -2.88%.

Regarding `COc1ccccc1-c1ccc(C(=O)N2C[C@@H]3CC[C@H]2CN(C)C3)cc1`, the cytotoxicity at 10 µM is -18.2%.

In the case of `COCC(=O)NCC1(COc2cccnc2)C[C@@H](O)[C@@H](O)C1` (stereo partly specified), the cytotoxicity at 10 µM is 2.52%.

The record behind these values is ChEMBL document CHEMBL4513216, “Probing the Open Global Health Chemical Diversity Library for Multistage-Active Starting Points for Next-Generation Antimalarials” (ACS Infect Dis, 2020).
